These results are taken from ChEMBL document CHEMBL2062453, “Lead optimization through VLAK protocol: new annelated pyrrolo-pyrimidine derivatives as antitumor agents” (2012).

Type in all cases: functional
One experiment relates to UACC-257. As to the kind of experiment: Cytotoxicity against human UACC257 cells after 48 hrs by SRB assay. The following applies: UACC-257, 48 h. The method in brief: (§1)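 NCI 60-panel five-dose screen. Cells in RPMI 1640 with 5% FBS and 2 mM glutamine, plated at 5000–40,000 cells/well and preincubated 24 h at 37 °C under 5% CO2. Five 10-fold or half-log dilutions were added from a DMSO stock for 48 h. Cells were TCA-fixed (SR settled cells: 16% final), SRB-stained and read at 515 nm. GI50 was taken where (Ti−Tz)/(C−Tz)×100 = 50.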
For orientation: In SRB staining, fixed cells bind dye roughly in proportion to their protein.

Another experiment has as its system IGROV-1. As to the kind of experiment: Cytotoxicity against human IGROV1 cells after 48 hrs by SRB assay. The following applies: IGROV-1, 48 h. In short, it runs like this: (§2)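 NCI 60-cell five-dose screen. Cells grown in RPMI 1640 with 5% FBS and 2 mM glutamine, plated at 5000–40,000 cells/well, and preincubated 24 h at 37 °C in 5% CO2. Time-zero plates fixed with TCA. Five serial dilutions of DMSO stock added, then 48 h exposure. TCA fixation, 0.4% SRB staining, absorbance read at 515 nm. GI50 from [(Ti−Tz)/(C−Tz)]×100 = 50.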

The test system of a further experiment is NCI-H522. Briefly: Cytotoxicity against human NCI-H522 cells after 48 hrs by SRB assay. Conditions: NCI-H522, 48 h. The method in brief:
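Five-dose screen, 10-fold or ½-log dilutions, compound stock in DMSO. Cells were in RPMI 1640 with 5% FBS and 2 mM glutamine at 5000–40,000 cells/well, preincubated 24 h, 37 °C, 5% CO₂, with a time-zero plate TCA-fixed. After 48 h drug exposure, cells were TCA-fixed and stained with 0.4% SRB, read at 515 nm. GI50, TGI and LC50 were derived from time-zero, control and test absorbances.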

In another experiment the test system is K562. As to the kind of experiment: Cytotoxicity against human K562 cells after 48 hrs by SRB assay. Conditions: K562, 48 h. In short, it runs like this: as §2
The test system of a further experiment is SR. As to the kind of experiment: Cytotoxicity against human SR cells after 48 hrs by SRB assay. In short, it runs like this:
as §1

Setting [1] is: read-out: pLC50 (the source's name) (converted).

The term GI50 denotes the concentration at which growth is held to half of that of the control. With `CSC1=Nc2c(c(C)c(-c3ccccc3)n2CCCCl)C2=NC(=O)CN12`, the GI50 was 12.6 µM with UACC-257; 3.55 µM in the experiment on IGROV-1; 3.89 µM with NCI-H522; 5.75 µM in the experiment with K562; 3.47 µM in the experiment on SR. Besides, the CC50 in the experiment on UACC-257 (setting [1]) is 64.6 µM; with IGROV-1 (setting [1]), 95.5 µM; in the experiment on NCI-H522 (setting [1]) it was 75.9 µM; in the experiment with K562 (setting [1]), greater than 100 µM; with SR (setting [1]), greater than 100 µM. Further, the TGI in the experiment on UACC-257 (read-out: pTGI (converted)) was 28.2 µM; with IGROV-1 (read-out: pTGI (converted)), 21.4 µM; in the experiment on NCI-H522 (read-out: pTGI (converted)) it was 19.1 µM; with K562 (read-out: pTGI), greater than 100 µM; in the experiment with SR (read-out: pTGI), greater than 100 µM.
